Reference: ChEMBL document CHEMBL4613238, “Synthesis and biological activity of thieno[3,2-d]pyrimidines as potent JAK3 inhibitors for the treatment of idiopathic pulmonary fibrosis” (Bioorg Med Chem, 2020)
The source made the active and inactive calls. The calls are words filed in the database; no cut-off is given here.

Legend:
Mus musculus [1] = test: Antifibrotic activity against bleomycin-induced pulmonary fibrosis C57BL/6J mouse model assessed as reduction in alveolar septal swelling at 60 mg/kg, po administered via gavage qd for 14 days at 3 days post bleomycin challenge by hematoxylin and eosin staining based light microscopic analysis; format: functional, organism-based
Method in brief: (§1)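 Intratracheal bleomycin (33 μg) was given to female C57BL/6J mice. Oral gavage started 3 days later and continued once daily for 14 days, with 1.4% DMSO saline as vehicle; n=8. Lungs were formalin-fixed for 24 h and paraffin-embedded. 5 μm sections were H&E-stained and examined by light microscopy at 200×.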

Mus musculus [2] = test: Antifibrotic activity against bleomycin-induced pulmonary fibrosis C57BL/6J mouse model assessed as reduction in lung coefficient at 60 mg/kg, po administered via gavage qd for 14 days at 3 days post bleomycin challenge; format: functional, organism-based
Method in brief: (§2)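 Bleomycin was given intratracheally (33 μg) to female C57BL/6J mice, 5‒6 weeks old. Daily oral gavage followed for 14 days from day 3, with 1.4% DMSO saline vehicle; n=8 per group. Fresh lungs were weighed and lung index was calculated as lung weight/body weight × 100.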

Mus musculus [3] = test: Antifibrotic activity against bleomycin-induced pulmonary fibrosis C57BL/6J mouse model assessed as reduction in oxidative stress by measuring reduction in MDA level in plasma at 60 mg/kg, po administered via gavage qd for 14 days at 3 days post bleomycin challenge; format: functional, organism-based
Method in brief: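 After 33 μg intratracheal bleomycin, female C57BL/6J mice were gavaged once daily for 14 days from day 3 (vehicle saline, 1.4% DMSO; n=8). MDA was measured in heparinized plasma with a kit by absorbance at 532 nm; mean ± SEM.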

Mus musculus [4] = test: Antifibrotic activity against bleomycin-induced pulmonary fibrosis C57BL/6J mouse model assessed as reduction in IL6 expression in plasma at 60 mg/kg, po administered via gavage qd for 14 days at 3 days post bleomycin challenge by FACSCalibur flow cytometry; format: functional, organism-based
Method in brief: (§3)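 Female C57BL/6J mice (5‒6 weeks, 20‒25 g) were given 33 μg bleomycin intratracheally in saline under isoflurane. From day 3 they received oral gavage once daily for 14 days, with saline containing 1.4% DMSO as vehicle; n=8 per group. Vena cava blood was heparinized and spun at 3000 rpm for 10 min, and plasma was stored at −20 °C. IL-6, IL-17A and TNF-α were measured by flow cytometry; mean ± SEM.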

Mus musculus [5] = test: Antifibrotic activity against bleomycin-induced pulmonary fibrosis C57BL/6J mouse model assessed as reduction in IL17A expression in plasma at 60 mg/kg, po administered via gavage qd for 14 days at 3 days post bleomycin challenge by FACSCalibur flow cytometry; format: functional, organism-based; method in brief: as §3
Mus musculus [6] = test: Antifibrotic activity against bleomycin-induced pulmonary fibrosis C57BL/6J mouse model assessed as reduction in TNF-alpha expression in plasma at 60 mg/kg, po administered via gavage qd for 14 days at 3 days post bleomycin challenge by FACSCalibur flow cytometry; format: functional, organism-based; method in brief: as §3
[7] = target: T1, Tyrosine-protein kinase JAK3 (Homo sapiens, UniProt P52333); test: Inhibition of recombinant human N-terminal GST-tagged JAK3 (781 to end residues) expressed in baculovirus infected Sf9 cells using poly (Glu,Tyr) 4:1 as substrate incubated for 60 mins in presence of ATP by ADP-Glo kinase assay
T1 sequence (P52333 whole entry): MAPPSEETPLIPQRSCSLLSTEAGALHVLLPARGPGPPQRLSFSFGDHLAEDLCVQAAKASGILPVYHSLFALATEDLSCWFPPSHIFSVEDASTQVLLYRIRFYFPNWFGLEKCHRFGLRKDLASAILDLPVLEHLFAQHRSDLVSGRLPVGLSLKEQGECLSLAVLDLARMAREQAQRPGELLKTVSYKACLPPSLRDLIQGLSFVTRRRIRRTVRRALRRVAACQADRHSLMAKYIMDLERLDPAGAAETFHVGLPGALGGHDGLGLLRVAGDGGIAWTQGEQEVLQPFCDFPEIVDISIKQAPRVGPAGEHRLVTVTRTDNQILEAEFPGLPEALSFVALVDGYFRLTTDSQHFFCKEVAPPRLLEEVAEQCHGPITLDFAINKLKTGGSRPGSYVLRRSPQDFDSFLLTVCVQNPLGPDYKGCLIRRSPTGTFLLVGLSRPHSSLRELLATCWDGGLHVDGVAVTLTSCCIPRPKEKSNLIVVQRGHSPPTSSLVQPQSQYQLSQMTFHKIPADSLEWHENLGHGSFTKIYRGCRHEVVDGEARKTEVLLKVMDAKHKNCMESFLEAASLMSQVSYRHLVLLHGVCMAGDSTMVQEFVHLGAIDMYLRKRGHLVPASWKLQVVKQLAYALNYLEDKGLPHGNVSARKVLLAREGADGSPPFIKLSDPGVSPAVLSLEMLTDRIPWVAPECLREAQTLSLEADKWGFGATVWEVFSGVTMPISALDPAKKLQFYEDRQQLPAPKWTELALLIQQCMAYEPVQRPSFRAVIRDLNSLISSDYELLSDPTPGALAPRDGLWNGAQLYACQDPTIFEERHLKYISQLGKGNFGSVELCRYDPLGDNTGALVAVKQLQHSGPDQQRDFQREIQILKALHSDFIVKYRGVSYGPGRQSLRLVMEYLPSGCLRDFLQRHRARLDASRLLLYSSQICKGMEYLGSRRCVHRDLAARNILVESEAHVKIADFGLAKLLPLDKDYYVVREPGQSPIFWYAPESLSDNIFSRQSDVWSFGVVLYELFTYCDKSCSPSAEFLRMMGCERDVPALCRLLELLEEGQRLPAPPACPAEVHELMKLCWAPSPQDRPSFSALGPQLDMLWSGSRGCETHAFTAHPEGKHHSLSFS
Method in brief: (§4)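 ADP-Glo luminescent assay run at compound concentrations of 0.1, 1, 10, 100 and 1000 nM. The kinase reaction ran in 1× kinase buffer for 60 min at room temperature. ADP-Glo reagent was then added to stop the reaction and deplete ATP (40 min, RT), followed by detection reagent (30 min, RT) and a luminescence read. IC50s came from curve fitting; means of three experiments.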

[8] = target: T2, Tyrosine-protein kinase BTK (Homo sapiens, UniProt Q06187); test: Inhibition of BTK (unknown origin) by ADP-Glo kinase assay; method in brief: as §4
T2 sequence (Q06187 whole entry): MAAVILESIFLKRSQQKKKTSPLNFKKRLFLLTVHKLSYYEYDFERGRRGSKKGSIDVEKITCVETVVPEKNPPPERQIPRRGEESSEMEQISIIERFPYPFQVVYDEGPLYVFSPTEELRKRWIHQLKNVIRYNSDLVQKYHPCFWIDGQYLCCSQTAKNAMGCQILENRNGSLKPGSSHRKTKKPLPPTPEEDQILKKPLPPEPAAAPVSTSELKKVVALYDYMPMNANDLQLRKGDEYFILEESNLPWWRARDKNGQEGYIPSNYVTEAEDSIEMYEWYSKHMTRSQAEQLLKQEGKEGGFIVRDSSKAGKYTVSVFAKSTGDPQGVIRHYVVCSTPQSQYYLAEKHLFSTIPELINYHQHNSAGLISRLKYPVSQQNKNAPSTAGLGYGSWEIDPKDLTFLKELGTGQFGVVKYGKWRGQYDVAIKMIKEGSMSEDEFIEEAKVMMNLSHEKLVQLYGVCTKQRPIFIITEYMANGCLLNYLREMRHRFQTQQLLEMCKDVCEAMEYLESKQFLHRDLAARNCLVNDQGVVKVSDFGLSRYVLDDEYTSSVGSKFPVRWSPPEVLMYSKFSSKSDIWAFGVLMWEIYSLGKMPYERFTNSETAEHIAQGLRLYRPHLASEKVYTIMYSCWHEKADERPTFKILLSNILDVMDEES

[9] = Cytotoxicity against human NHBE cells assessed as reduction in cell viability by CCK8 assay; format: cell-based
Method in brief: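 Human bronchial epithelial (HBE) cells were tested for growth inhibition by CCK-8 assay. IC50 values are means of three separate experiments.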

Mus musculus [10] = test: Antifibrotic activity against bleomycin-induced pulmonary fibrosis C57BL/6J mouse model assessed as reduction in alveolar septal swelling at 30 to 60 mg/kg, po administered via gavage qd for 14 days at 3 days post bleomycin challenge by hematoxylin and eosin staining based light microscopic analysis; format: functional, organism-based; method in brief: as §1
Mus musculus [11] = test: Antifibrotic activity against po dosed bleomycin-induced pulmonary fibrosis C57BL/6J mouse model assessed as reduction in alveolar septal swelling administered via gavage qd for 14 days at 3 days post bleomycin challenge by hematoxylin and eosin staining based light microscopic analysis; format: functional, organism-based; method in brief: as §1
Mus musculus [12] = test: Antifibrotic activity against bleomycin-induced pulmonary fibrosis C57BL/6J mouse model assessed as reduction in lung coefficient at 30 to 60 mg/kg, po administered via gavage qd for 14 days at 3 days post bleomycin challenge; format: functional, organism-based; method in brief: as §2
Mus musculus [13] = test: Antifibrotic activity against bleomycin-induced pulmonary fibrosis C57BL/6J mouse model assessed as reduction in collagen deposition by measuring hydroxyproline content in lungs at 60 mg/kg, po administered via gavage qd for 14 days at 3 days post bleomycin challenge by hydroxyproline assay; format: functional, organism-based
Method in brief: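 Bleomycin model in female C57BL/6J mice: 33 μg intratracheal, then daily oral dosing for 14 days beginning on day 3, vehicle saline with 1.4% DMSO, n=8. Lungs were perfused with saline and lavaged with PBS/1 mM EDTA. The left lobe was assayed for hydroxyproline with a kit by absorbance at 550 nm; mean ± SEM.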

Mus musculus [14] = test: Antifibrotic activity against bleomycin-induced pulmonary fibrosis C57BL/6J mouse model assessed as reduction in IL6 expression in plasma at 30 to 60 mg/kg, po administered via gavage qd for 14 days at 3 days post bleomycin challenge by FACSCalibur flow cytometry; format: functional, organism-based; method in brief: as §3
Mus musculus [15] = test: Antifibrotic activity against bleomycin-induced pulmonary fibrosis C57BL/6J mouse model assessed as reduction in IL17A expression in plasma at 30 to 60 mg/kg, po administered via gavage qd for 14 days at 3 days post bleomycin challenge by FACSCalibur flow cytometry; format: functional, organism-based; method in brief: as §3
Mus musculus [16] = test: Antifibrotic activity against bleomycin-induced pulmonary fibrosis C57BL/6J mouse model assessed as reduction in TNF-alpha expression in plasma at 30 to 60 mg/kg, po administered via gavage qd for 14 days at 3 days post bleomycin challenge by FACSCalibur flow cytometry; format: functional, organism-based; method in brief: as §3
Mus musculus [17] = test: Antifibrotic activity against bleomycin-induced pulmonary fibrosis C57BL/6J mouse model assessed as reduction in air-sacculitis at 30 to 60 mg/kg, po administered via gavage qd for 14 days at 3 days post bleomycin challenge by hematoxylin and eosin staining based light microscopic analysis; format: functional, organism-based; method in brief: as §1
Mus musculus [18] = test: Antifibrotic activity against bleomycin-induced pulmonary fibrosis C57BL/6J mouse model assessed as reduction in collagen deposition in lungs at 60 mg/kg, po administered via gavage qd for 14 days at 3 days post bleomycin challenge by Masson's Trichrome staining analysis; format: functional, organism-based
Method in brief: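 Female C57BL/6J mice received 33 μg intratracheal bleomycin, then once-daily gavage for 14 days from day 3 (1.4% DMSO saline vehicle; n=8). Lungs were fixed in formalin for 24 h and paraffin-embedded. 5 μm sections were stained with Masson's trichrome and viewed by light microscopy at 200×.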

[19] = target: T1, Tyrosine-protein kinase JAK3; test: Inhibition of JAK3 (unknown origin)
[20] = target: T2, Tyrosine-protein kinase BTK; test: Inhibition of BTK (unknown origin)
[21] = target: Epidermal growth factor receptor (Homo sapiens, UniProt P00533); test: Inhibition of EGFR (unknown origin)
Epidermal growth factor receptor, sequence (P00533 whole entry): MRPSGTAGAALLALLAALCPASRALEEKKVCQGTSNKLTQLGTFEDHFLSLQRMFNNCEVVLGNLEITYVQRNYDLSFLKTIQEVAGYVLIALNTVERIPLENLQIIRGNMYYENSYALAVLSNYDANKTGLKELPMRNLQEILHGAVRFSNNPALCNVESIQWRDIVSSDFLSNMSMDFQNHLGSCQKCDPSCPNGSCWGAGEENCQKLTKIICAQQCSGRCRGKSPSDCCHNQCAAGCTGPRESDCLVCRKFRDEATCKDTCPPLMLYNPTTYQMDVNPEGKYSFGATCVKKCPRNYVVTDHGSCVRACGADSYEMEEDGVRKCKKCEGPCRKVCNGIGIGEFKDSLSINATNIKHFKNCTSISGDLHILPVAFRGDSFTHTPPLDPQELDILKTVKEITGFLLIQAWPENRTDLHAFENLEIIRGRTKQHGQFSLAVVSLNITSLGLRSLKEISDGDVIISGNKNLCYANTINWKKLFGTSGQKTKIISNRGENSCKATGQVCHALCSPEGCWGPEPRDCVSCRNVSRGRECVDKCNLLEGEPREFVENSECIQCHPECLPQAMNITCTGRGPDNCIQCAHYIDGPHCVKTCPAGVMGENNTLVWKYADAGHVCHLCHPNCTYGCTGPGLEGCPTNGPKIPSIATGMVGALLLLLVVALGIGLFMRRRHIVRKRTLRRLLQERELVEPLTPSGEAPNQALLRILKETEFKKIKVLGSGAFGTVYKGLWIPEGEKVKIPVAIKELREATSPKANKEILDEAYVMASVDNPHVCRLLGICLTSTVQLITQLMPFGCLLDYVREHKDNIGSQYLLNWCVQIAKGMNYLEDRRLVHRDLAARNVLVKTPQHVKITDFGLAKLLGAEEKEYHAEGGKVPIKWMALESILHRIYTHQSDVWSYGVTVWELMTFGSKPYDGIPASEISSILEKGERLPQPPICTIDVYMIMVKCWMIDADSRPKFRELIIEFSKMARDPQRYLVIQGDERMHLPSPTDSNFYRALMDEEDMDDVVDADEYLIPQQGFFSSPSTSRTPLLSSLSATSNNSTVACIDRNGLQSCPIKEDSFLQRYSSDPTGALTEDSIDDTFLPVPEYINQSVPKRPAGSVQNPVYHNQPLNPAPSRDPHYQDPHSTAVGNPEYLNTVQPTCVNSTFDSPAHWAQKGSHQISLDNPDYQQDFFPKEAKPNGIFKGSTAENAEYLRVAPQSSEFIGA

IC50 [7] [nM]	IC50 [8] [nM]	SMILES	Activity (Mus musculus [1])	Activity (Mus musculus [3])	IC50 [9] [nM]	Activity (Mus musculus [12])	Activity (Mus musculus [13])	Activity (Mus musculus [14])	Activity (Mus musculus [15])	Activity (Mus musculus [16])	also measured
1.38	≥ 62.4	C=CC(=O)Nc1cccc(Oc2nc(Nc3ccc(OCCCN4CCOCC4)c(Cl)c3)nc3ccsc23)c1		Active	39000	Active	Active	Active	Active	Active	Activity (Mus musculus [10]): Active; Activity (Mus musculus [11]): Dose-dependent effect; Activity (Mus musculus [17]): Active; Activity (Mus musculus [18]): Active
59.4	> 100	C=CC(=O)Nc1cccc(Nc2nc(Nc3ccc(CN4CCOCC4)cc3)nc3ccsc23)c1			8270						
90.8	> 100	C=CC(=O)Nc1cccc(Oc2nc(Nc3ccc(OCCN4CCOCC4)cc3)nc3ccsc23)c1			23300						

The remaining lines, values behind:

SMILES	IC50 [7] [nM]	IC50 [8] [nM]	Activity (Mus musculus [1])	Activity (Mus musculus [3])	IC50 [9] [nM]	Activity (Mus musculus [12])	Activity (Mus musculus [13])	Activity (Mus musculus [14])	Activity (Mus musculus [15])	Activity (Mus musculus [16])	also measured
COc1cc2ncnc(Nc3ccc(F)c(Cl)c3)c2cc1OCCCN1CCOCC1			Active	Active							Activity (Mus musculus [2]): Active; Activity (Mus musculus [4]): Active; Activity (Mus musculus [5]): Active; Activity (Mus musculus [6]): Active
COC(=O)c1ccc2c(c1)NC(=O)/C2=C(\Nc1ccc(N(C)C(=O)CN2CCN(C)CC2)cc1)c1ccccc1			Active	Active		Active	Active	Active	Active	Active	
C=CC(=O)Nc1cccc(Nc2nc(Nc3ccc(NC(=O)CN4CCOCC4)cc3)ncc2Cl)c1											IC50 [19]: < 10 nM; IC50 [20]: < 10 nM; IC50 [21]: < 10 nM
